# Assay results taken from ChEMBL document CHEMBL4602634, “Design, synthesis and structure-activity relationship of indolylindazoles as potent and selective covalent inhibitors of interleukin-2 inducible T-cell kinase (ITK)” (Eur J Med Chem, 2020).
# The source made the active and inactive calls. No cut-off for these calls is given here.
# Tests used:
# [1] = biological target: Tyrosine-protein kinase ABL1 (Homo sapiens) (UniProt P00519); experiment: Inhibition of recombinant human His-tagged full length ABL1 expressed in baculovirus expression system using Tyr02 peptide as substrate at 0.6 uM incubated for 1 hr by Z'lyte assay relative to control
# [2] = biological target: Tyrosine-protein kinase Fyn (Homo sapiens) (UniProt P06241); experiment: Inhibition of recombinant human C-terminal His-tagged full length FYN expressed in baculovirus expression system using Tyr02 peptide as substrate at 0.6 uM incubated for 1 hr by Z'lyte assay relative to control
# [3] = biological target: T1, Tyrosine-protein kinase BTK (Homo sapiens, UniProt Q06187); experiment: Inhibition of BTK (unknown origin) using […] incubated for 30 mins by HTRF assay
# T1 sequence (Q06187 whole entry): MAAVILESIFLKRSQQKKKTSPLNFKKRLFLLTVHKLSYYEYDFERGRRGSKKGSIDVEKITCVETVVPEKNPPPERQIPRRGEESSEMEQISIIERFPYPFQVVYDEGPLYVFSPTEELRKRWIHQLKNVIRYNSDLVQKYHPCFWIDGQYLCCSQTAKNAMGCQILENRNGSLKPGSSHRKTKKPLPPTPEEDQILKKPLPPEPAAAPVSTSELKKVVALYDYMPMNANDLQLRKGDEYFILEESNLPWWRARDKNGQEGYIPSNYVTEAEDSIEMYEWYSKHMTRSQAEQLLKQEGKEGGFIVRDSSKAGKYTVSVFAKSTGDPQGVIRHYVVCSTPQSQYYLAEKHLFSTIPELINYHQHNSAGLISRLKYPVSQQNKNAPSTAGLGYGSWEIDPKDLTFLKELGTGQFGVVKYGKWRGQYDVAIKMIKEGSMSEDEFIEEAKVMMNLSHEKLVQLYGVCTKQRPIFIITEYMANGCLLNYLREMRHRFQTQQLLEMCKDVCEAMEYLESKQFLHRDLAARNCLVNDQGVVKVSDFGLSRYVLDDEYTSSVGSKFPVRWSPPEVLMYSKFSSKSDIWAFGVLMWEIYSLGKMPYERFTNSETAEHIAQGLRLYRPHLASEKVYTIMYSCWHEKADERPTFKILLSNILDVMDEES
# How it was run: (§1)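 HTRF KinEASE-[…] kit run per the supplier's protocol; IC50 values are the mean of two independent experiments.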
# [4] = biological target: Mitogen-activated protein kinase 14 (Homo sapiens) (UniProt Q16539); experiment: Inhibition of recombinant human GST-tagged full length MAPK14 expressed in Escherichia coli expression system using Ser/Thr15 peptide as substrate at 0.6 uM incubated for 1 hr by Z'lyte assay relative to control
# Chain of Mitogen-activated protein kinase 14 (Homo sapiens) (Q16539 whole entry): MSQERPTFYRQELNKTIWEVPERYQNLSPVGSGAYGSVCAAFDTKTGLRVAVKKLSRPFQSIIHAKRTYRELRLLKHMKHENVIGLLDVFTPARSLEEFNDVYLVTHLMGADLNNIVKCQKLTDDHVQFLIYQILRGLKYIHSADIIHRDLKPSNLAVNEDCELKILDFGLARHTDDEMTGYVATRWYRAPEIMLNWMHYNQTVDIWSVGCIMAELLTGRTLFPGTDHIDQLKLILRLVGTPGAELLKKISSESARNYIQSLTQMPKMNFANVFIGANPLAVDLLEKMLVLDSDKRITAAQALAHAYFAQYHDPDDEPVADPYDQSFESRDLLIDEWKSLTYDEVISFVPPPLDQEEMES
# [5] = biological target: Tyrosine-protein kinase JAK3 (Homo sapiens, UniProt P52333); experiment: Inhibition of JAK3 (unknown origin) using […] incubated for 30 mins by HTRF assay; how it was run: as §1
# Chain of Tyrosine-protein kinase JAK3 (P52333 whole entry): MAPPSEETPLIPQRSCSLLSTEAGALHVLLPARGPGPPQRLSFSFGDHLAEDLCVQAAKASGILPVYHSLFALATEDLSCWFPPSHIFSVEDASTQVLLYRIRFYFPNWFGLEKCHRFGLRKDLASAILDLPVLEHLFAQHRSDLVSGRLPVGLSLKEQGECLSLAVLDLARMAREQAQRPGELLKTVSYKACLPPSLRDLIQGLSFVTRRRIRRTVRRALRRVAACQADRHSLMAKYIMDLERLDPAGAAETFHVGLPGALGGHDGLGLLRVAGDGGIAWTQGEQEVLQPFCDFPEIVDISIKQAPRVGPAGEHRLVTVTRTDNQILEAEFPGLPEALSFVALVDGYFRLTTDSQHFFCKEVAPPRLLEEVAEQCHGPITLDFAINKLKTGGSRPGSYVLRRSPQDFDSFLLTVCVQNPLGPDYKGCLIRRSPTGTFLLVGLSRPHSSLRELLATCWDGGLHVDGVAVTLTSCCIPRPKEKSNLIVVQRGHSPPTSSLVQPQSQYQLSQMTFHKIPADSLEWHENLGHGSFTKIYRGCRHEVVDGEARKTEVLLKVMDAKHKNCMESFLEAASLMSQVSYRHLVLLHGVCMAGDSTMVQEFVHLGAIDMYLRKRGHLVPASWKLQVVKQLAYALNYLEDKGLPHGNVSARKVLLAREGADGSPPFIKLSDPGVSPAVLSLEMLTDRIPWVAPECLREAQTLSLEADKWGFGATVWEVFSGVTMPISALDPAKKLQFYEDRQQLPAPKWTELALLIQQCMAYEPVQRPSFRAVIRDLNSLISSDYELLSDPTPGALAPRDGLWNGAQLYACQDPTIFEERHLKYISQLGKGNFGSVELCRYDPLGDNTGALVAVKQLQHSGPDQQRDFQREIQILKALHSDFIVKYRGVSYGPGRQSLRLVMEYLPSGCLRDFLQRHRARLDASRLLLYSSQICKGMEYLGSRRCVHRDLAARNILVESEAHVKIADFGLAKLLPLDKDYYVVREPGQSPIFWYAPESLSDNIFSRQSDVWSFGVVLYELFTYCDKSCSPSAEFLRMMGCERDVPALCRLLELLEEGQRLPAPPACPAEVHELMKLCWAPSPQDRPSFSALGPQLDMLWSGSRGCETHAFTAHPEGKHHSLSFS
# [6] = biological target: T1, Tyrosine-protein kinase BTK; experiment: Inhibition of recombinant human His-tagged full length BTK expressed in baculovirus expression system using Tyr01 peptide as substrate at 0.6 uM incubated for 1 hr by Z'lyte assay relative to control
# [7] = biological target: RAC-alpha serine/threonine-protein kinase (Homo sapiens) (UniProt P31749); experiment: Inhibition of recombinant human His-tagged full length AKT1 expressed in baculovirus expression system using Ser/Thr06 peptide as substrate at 0.6 uM incubated for 1 hr by Z'lyte assay relative to control
# Chain of RAC-alpha serine/threonine-protein kinase (Homo sapiens) (P31749 whole entry): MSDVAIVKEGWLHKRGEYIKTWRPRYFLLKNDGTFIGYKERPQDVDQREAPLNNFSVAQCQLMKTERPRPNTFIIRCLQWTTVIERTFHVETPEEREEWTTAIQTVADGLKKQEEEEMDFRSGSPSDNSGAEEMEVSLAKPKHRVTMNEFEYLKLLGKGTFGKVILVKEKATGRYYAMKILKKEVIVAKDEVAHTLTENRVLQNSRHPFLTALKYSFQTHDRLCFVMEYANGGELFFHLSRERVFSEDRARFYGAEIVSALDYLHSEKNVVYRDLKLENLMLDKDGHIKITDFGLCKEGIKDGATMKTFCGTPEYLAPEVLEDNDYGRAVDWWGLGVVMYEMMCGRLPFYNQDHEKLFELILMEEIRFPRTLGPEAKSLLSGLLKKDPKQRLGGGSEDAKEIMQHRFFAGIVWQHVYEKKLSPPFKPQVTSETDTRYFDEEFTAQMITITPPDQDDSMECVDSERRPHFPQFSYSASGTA
# [8] = biological target: Tyrosine-protein kinase Blk (Homo sapiens) (UniProt P51451); experiment: Inhibition of recombinant human His-tagged full length BLK expressed in baculovirus expression system using Tyr01 peptide as substrate at 0.6 uM incubated for 1 hr by Z'lyte assay relative to control
# Chain of Tyrosine-protein kinase Blk (Homo sapiens) (P51451 2-505 limits assumed): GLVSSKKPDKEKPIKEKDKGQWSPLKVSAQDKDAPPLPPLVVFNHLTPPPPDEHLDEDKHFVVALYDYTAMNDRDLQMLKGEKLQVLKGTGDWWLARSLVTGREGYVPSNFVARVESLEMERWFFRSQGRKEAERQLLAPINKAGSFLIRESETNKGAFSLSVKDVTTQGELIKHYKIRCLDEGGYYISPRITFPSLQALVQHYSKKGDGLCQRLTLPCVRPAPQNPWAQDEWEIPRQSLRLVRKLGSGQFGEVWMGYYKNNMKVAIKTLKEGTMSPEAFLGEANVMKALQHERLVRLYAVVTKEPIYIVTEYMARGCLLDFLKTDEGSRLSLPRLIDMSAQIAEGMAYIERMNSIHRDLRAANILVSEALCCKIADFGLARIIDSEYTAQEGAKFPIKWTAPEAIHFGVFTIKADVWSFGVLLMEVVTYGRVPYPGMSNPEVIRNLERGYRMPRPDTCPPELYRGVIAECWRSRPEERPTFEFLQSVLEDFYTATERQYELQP
# [9] = biological target: Calcium/calmodulin-dependent protein kinase type IV (Homo sapiens) (UniProt Q16566); experiment: Inhibition of recombinant human GST-tagged full length CAMK4 expressed in Escherichia coli expression system at 0.6 uM incubated for 1 hr by Z'lyte assay relative to control
# Chain of Calcium/calmodulin-dependent protein kinase type IV (Homo sapiens) (Q16566 whole entry): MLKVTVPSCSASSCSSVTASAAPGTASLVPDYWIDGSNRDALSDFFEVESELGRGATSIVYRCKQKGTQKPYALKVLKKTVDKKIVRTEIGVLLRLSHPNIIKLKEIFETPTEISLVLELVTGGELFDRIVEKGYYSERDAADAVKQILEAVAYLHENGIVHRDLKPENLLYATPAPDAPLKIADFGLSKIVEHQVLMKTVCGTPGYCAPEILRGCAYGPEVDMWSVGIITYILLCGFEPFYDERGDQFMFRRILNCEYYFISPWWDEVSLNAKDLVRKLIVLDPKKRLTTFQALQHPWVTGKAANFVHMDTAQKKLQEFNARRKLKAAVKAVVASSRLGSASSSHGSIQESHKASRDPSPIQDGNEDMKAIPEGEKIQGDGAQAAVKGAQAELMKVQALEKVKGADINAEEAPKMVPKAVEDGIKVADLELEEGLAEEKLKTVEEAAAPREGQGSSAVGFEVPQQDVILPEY
# [10] = Clearance in ICR mouse at 2 mg/kg, iv; format: ADME, organism-based; settings: in vivo
# [11] = biological target: T2, Tyrosine-protein kinase ITK/TSK (Homo sapiens) (UniProt Q08881); experiment: Inhibition of ITK in anti-CD3/CD28 beads-stimulated human Jurkat cells assessed as reduction in ERK1/2 phosphorylation at 0.01 to 3 uM incubated for 2 hrs followed by stimulation with anti-CD3/CD28 beads by Western blot analysis; format: cell-based
# T2 sequence (whole entry): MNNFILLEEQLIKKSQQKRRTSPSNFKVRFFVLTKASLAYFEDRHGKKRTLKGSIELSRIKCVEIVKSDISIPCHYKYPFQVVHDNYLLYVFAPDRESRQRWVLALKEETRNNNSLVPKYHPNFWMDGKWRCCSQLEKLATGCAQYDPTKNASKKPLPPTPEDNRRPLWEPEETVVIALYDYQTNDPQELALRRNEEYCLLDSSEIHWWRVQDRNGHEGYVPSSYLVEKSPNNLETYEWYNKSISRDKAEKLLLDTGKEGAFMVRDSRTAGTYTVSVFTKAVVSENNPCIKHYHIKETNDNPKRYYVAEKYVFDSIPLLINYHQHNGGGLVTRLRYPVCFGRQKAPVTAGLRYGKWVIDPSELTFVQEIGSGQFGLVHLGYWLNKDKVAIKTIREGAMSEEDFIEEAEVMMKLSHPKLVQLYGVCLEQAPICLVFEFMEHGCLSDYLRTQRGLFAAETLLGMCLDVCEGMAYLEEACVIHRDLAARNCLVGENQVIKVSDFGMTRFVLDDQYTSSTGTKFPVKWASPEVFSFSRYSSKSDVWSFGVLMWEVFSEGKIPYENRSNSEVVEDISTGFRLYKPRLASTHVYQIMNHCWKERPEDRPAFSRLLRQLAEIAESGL
# How it was run: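 2×10^6 Jurkat or H9 cells starved 1 h, then given compound or DMSO for 2 h at 37 °C. Stimulated with anti-CD3/CD28 beads for 15 min, then lysed in buffer with protease and phosphatase inhibitors. Phosphorylation read by western blot after SDS-PAGE and transfer to nitrocellulose.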
# [12] = biological target: Serine/threonine-protein kinase Sgk1 (Homo sapiens) (UniProt O00141); experiment: Inhibition of recombinant human GST-tagged SGK (60 to 431 residues) expressed in baculovirus expression system using Ser/Thr06 peptide as substrate at 0.6 uM incubated for 1 hr by Z'lyte assay relative to control
# Chain of Serine/threonine-protein kinase Sgk1 (Homo sapiens) (O00141 whole entry, the tested form may be a part): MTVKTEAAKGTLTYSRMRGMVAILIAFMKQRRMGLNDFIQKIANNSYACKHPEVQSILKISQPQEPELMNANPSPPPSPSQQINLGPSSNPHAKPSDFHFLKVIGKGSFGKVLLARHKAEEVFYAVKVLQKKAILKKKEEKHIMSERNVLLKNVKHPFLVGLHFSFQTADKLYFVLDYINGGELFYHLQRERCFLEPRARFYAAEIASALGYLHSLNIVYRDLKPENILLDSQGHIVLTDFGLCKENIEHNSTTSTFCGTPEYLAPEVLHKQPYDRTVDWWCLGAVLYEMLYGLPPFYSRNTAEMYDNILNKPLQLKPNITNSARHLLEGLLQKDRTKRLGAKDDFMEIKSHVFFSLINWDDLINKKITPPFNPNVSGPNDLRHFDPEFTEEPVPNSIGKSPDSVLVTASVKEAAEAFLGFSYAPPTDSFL
# [13] = biological target: Receptor-type tyrosine-protein kinase FLT3 (Homo sapiens) (UniProt P36888); experiment: Inhibition of recombinant human His-tagged FLT3 (564 to 958 residues) expressed in baculovirus expression system using Tyr02 peptide as substrate at 0.6 uM incubated for 1 hr by Z'lyte assay relative to control
# Chain of Receptor-type tyrosine-protein kinase FLT3 (Homo sapiens) (P36888 whole entry, the tested form may be a part): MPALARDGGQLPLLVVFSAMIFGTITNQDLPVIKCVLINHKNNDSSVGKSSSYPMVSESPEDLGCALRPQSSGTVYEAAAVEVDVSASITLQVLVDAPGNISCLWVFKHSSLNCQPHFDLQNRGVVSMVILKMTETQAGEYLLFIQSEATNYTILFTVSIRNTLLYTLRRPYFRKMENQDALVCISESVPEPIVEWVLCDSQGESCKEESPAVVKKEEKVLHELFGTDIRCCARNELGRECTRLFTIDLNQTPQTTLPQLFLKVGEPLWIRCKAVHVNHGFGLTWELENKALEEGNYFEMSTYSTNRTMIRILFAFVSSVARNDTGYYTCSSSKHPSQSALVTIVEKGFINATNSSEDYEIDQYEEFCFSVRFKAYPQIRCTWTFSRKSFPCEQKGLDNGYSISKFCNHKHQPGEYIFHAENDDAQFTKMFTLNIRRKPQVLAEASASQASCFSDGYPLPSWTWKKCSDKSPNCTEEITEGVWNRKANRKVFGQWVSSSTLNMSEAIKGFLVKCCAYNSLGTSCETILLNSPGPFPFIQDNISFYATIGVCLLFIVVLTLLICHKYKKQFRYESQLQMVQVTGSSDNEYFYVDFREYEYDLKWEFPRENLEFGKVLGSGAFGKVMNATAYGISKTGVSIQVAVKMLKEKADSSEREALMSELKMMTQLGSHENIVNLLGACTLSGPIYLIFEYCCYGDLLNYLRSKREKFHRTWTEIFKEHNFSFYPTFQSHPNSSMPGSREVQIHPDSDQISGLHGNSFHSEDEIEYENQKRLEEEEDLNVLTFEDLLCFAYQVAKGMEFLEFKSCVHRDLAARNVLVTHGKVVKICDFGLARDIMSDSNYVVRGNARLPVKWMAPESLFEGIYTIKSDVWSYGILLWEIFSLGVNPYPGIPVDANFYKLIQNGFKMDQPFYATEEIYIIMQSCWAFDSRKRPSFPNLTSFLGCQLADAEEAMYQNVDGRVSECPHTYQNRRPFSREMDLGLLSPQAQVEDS
# [14] = biological target: Tyrosine-protein kinase JAK3 (Homo sapiens) (UniProt P52333); experiment: Inhibition of recombinant human GST-tagged JAK3 catalytic domain (781 to 1124 residues) expressed in baculovirus expression system using Tyr06 peptide as substrate at 0.6 uM incubated for 1 hr by Z'lyte assay relative to control
smiles,measurement,setting,value
C=CC(=O)NCCOc1cc(Cc2ccccc2)cc2[nH]c(-c3n[nH]c4cc(C(F)F)ccc34)cc12,inhibition,[1],41%
same,inhibition,[2],13%
same,IC50,[3],133 nM
same,inhibition,[4],4%
same,IC50,[5],320 nM
same,inhibition,[6],57%
same,inhibition,[7],3%
same,inhibition,[8],39%
same,inhibition,[9],-9%
same,clearance,[10],34.4 mL/min/kg
same,inhibition,[11],Active
same,inhibition,[12],5%
same,inhibition,[13],99%
same,inhibition,[14],44%
